Reference: ChEMBL document CHEMBL4152390, “Discovery of the First-in-Class Dual Histone Deacetylase-Proteasome Inhibitor” (J Med Chem, 2018)
Activity calls are given as the source filed them. The rule behind the calls is not given here. Where a SMILES comes first, the peptide text is derived from it. The star is where a group is joined. Cbz = O=C(OCc1ccccc1)*

Key:
[1] = molecular target: T1, Proteasome Macropain subunit MB1 (Homo sapiens, UniProt P28074); assay: Inhibition of chymotrypsin-like activity of 20S proteasome in human SEM cells using Suc-LLVY aminoluciferin as substrate after 2 hrs by proteasome-Glo assay; assay type: cell-based
T1 sequence (P28074 whole entry): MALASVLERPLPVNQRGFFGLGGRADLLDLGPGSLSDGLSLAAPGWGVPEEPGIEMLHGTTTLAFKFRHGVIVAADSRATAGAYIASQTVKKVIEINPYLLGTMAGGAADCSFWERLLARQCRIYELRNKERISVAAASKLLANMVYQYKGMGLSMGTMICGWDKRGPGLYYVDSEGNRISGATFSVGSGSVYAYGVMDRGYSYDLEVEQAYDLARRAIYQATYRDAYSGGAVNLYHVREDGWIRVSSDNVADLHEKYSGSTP

[2] = molecular target: T1, Proteasome Macropain subunit MB1; assay: Inhibition of chymotrypsin-like activity of 20S proteasome in human HL60 cells using Suc-LLVY aminoluciferin as substrate after 2 hrs by proteasome-Glo assay; assay type: cell-based
[3] = molecular target: T1, Proteasome Macropain subunit MB1; assay: Inhibition of chymotrypsin-like activity of 20S proteasome in imatinib-resistant human SUP-B15 cells using Suc-LLVY aminoluciferin as substrate after 2 hrs by proteasome-Glo assay; assay type: cell-based
SEM cells [4] = assay: Inhibition of proteasome in human SEM cells assessed as increase in aggresome accumulation at 10 nM after 18 hrs by fluorescence microscopic method; assay type: cell-based
In short: (§1)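 Cells treated 18 h, then stained with a proteostat aggresome dye plus DNA stain. Imaged by fluorescence microscopy (63X objective) or analysed by FACS, with aggresome propensity factor from relative mean fluorescence intensity.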

Homo sapiens = species: Homo sapiens; assay: Inhibition of proteasome in human HL60 cells assessed as increase in cleaved PARP expression at 1 to 100 nM after 24 hrs by immunoblot assay; assay type: cell-based
In short: (§2)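 Cells exposed for 24 h at indicated concentrations; lysates immunoblotted for acetyl-α-tubulin, acetyl-histone H3, PARP, with GAPDH as loading control.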

SEM cells [5] = assay: Inhibition of proteasome in human SEM cells assessed as increase in cleaved PARP expression at 1 to 100 nM after 24 hrs by immunoblot assay; assay type: cell-based
In short: (§3)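 Cells treated with compounds for 24 h; lysates immunoblotted for PARP alongside acetyl-α-tubulin, acetyl-histone H3 and GAPDH.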

PBMC = assay: cells; assay type: ADME, cell-based; conditions: Homo sapiens, 72 h
SUP-B15 [6] = assay: Inhibition of proteasome in imatinib-resistant human SUP-B15 cells assessed as increase in cleaved PARP expression at 1 to 100 nM after 24 hrs by immunoblot assay; assay type: cell-based; in short: as §3
SEM cells [7] = assay: Inhibition of proteasome in human SEM cells assessed as increase in aggresome accumulation at 10 nM after 18 hrs by FACS analysis; assay type: cell-based; in short: as §1
SEM cells [8] = assay: Inhibition of proteasome in human SEM cells assessed as increase in aggresome accumulation at 3 uM after 18 hrs by FACS analysis; assay type: cell-based; in short: as §1
SEM cells [9] = assay: Inhibition of proteasome in human SEM cells assessed as increase in aggresome accumulation at 3 uM after 18 hrs by fluorescence microscopic method; assay type: cell-based
In short: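 SEM cells exposed for 18 h, then labeled with a proteostat aggresome detection kit with DNA counterstain per kit guidelines; aggresomes imaged by fluorescence microscopy with a 63X objective.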

[10] = molecular target: T2, Protein deacetylase HDAC6 (Homo sapiens) (UniProt Q9UBN7); assay: Inhibition of HDAC6 in imatinib-resistant human SUP-B15 cells assessed as increase in acetyl-alpha tubulin expression at 0.1 to 10 uM after 24 hrs by immunoblot assay; assay type: cell-based; in short: as §2
T2 sequence (whole entry): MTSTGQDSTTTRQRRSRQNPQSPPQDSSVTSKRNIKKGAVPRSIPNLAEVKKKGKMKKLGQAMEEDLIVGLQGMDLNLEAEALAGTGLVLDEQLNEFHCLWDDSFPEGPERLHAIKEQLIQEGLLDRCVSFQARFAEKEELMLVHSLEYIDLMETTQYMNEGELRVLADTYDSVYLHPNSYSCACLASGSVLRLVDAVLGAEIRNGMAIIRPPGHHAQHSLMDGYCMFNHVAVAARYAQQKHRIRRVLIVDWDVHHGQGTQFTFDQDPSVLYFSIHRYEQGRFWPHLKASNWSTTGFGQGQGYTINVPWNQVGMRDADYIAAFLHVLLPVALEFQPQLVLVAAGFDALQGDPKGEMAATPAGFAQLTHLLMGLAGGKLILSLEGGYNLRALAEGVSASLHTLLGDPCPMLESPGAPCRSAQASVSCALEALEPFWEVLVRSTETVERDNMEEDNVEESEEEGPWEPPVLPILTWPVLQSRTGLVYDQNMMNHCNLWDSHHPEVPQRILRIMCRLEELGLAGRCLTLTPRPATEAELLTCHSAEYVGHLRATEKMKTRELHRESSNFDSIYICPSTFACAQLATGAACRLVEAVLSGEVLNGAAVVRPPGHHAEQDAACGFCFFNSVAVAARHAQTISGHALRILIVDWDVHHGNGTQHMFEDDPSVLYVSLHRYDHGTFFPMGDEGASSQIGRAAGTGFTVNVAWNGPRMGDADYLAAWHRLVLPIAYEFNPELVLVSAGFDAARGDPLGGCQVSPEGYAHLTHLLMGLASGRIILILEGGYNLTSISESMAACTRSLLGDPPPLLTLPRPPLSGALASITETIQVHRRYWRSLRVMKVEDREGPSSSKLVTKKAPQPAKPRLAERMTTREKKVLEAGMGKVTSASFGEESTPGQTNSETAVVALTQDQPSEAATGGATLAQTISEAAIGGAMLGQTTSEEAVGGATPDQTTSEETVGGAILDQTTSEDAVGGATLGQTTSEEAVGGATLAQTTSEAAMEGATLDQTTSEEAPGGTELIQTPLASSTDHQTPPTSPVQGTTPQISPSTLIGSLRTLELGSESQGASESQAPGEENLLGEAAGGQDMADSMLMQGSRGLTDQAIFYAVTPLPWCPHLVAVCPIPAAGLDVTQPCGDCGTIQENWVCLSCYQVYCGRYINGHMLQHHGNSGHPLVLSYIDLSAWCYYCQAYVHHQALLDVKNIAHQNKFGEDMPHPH

HL-60 = assay: Cytotoxicity against human HL60 cells after 72 hrs by CellTiter-Glo luminescent cell viability assay; assay type: functional, cell-based; conditions: HL-60, 72 h
[11] = Cytotoxicity against human BCP-ALL cells derived from patient 1 after 72 hrs by CellTiter-Glo luminescent cell viability assay; assay type: functional, cell-based
SUP-B15 [12] = assay: Cytotoxicity against imatinib-resistant human SUP-B15 cells after 72 hrs by CellTiter-Glo luminescent cell viability assay; assay type: functional, cell-based; conditions: SUP-B15, 72 h
[13] = molecular target: T2, Protein deacetylase HDAC6 (Homo sapiens); assay: Inhibition of HDAC6 in imatinib-resistant human SUP-B15 cells assessed as increase in acetyl-histone H3 expression at 0.1 to 10 uM after 24 hrs by immunoblot assay; assay type: cell-based; in short: as §2
KCL-22 [14] = assay: Cytotoxicity against human KCL22 cells after 72 hrs by CellTiter-Glo luminescent cell viability assay; assay type: functional, cell-based; conditions: KCL-22, 72 h
In short: (§4)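 Inhibitors dispensed in increasing concentrations (50 nM–25 μM) and cells exposed 72 h. Viability read by ATP-dependent luminescence (CellTiter-Glo). Raw data normalized to controls. IC50 obtained by sigmoid dose–response fit with non-linear regression.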

[15] = Cytotoxicity against human BCP-ALL cells derived from patient 2 after 72 hrs by CellTiter-Glo luminescent cell viability assay; assay type: functional, cell-based
In short: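 Compounds dispensed digitally at increasing concentrations, 50 nM–25 μM; viability read by CellTiter-Glo luminescence after 72 h. Raw data normalized to controls, IC50 from sigmoid dose curve by non-linear regression. Patient samples: primary cells from newly diagnosed or relapsed patients, cultured in stem cell expansion or mononuclear cell medium.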

KCL-22 [16] = assay: Cytotoxicity against imatinib-resistant human KCL22 cells after 72 hrs by CellTiter-Glo luminescent cell viability assay; assay type: functional, cell-based; conditions: KCL-22, 72 h; in short: as §4
[17] = molecular target: T2, Protein deacetylase HDAC6 (Homo sapiens); conditions: SUP-B15, 0.1 to 10 uM
[18] = Cytotoxicity against human BCP-ALL cells derived from patient 3 after 72 hrs by CellTiter-Glo luminescent cell viability assay; assay type: functional, cell-based
[19] = molecular target: T2, Protein deacetylase HDAC6 (Homo sapiens); assay: Inhibition of HDAC6 in human SEM cells assessed as increase in acetyl-histone H3 expression at 0.1 to 10 uM after 24 hrs by immunoblot assay; assay type: cell-based; in short: as §2
[20] = molecular target: T2, Protein deacetylase HDAC6 (Homo sapiens); assay: Inhibition of HDAC6 in human SEM cells assessed as increase in acetyl-alpha tubulin expression at 0.1 to 10 uM after 24 hrs by immunoblot assay; assay type: cell-based; in short: as §2
[21] = molecular target: T2, Protein deacetylase HDAC6 (Homo sapiens); conditions: SEM, 0.1 to 10 uM
[22] = molecular target: T2, Protein deacetylase HDAC6 (Homo sapiens); conditions: SEM, 1.6 uM
[23] = Cytotoxicity against human RPMI18226 cells after 72 hrs by CellTiter-Glo luminescent cell viability assay; assay type: functional, cell-based; conditions: RPMI18226, 72 h
SEM cells [24] = assay: Cytotoxicity against human SEM cells after 72 hrs by CellTiter-Glo luminescent cell viability assay; assay type: functional, cell-based; in short: as §4
SEM cells [25] = assay: Antiproliferative activity against human SEM cells at IC50 to 2 times IC50 after 24 to 72 hrs by trypan exclusion method; assay type: functional, cell-based
[26] = molecular target: T2, Protein deacetylase HDAC6 (Homo sapiens); conditions: 0.1 to 10 uM
[27] = Cytotoxicity against human BCP-ALL cells derived from patient 4 after 72 hrs by CellTiter-Glo luminescent cell viability assay; assay type: functional, cell-based
[28] = molecular target: T2, Protein deacetylase HDAC6 (Homo sapiens); assay: Inhibition of HDAC6 in human HL60 cells assessed as increase in acetyl-histone H3 expression at 0.1 to 10 uM after 24 hrs by immunoblot assay; assay type: cell-based; in short: as §2
[29] = molecular target: T2, Protein deacetylase HDAC6 (Homo sapiens); assay: Inhibition of HDAC6 in human HL60 cells assessed as increase in acetyl-alpha tubulin expression at 0.1 to 10 uM after 24 hrs by immunoblot assay; assay type: cell-based; in short: as §2

With `O=C(CCCCCCC(=O)Nc1ccccc1)NO` [VORINOSTAT] as the compound, how does the IC50 [1] read?
The IC50 was > 25 µM.

And the IC50 [2]?
Its IC50 is > 25 µM.

And the IC50 [3]?
Its IC50 is > 25 µM.

For `CC(C)C[C@H](NC(=O)[C@H](Cc1ccccc1)NC(=O)c1cnccn1)B(O)O` [BORTEZOMIB], which inhibition (SEM cells [4]) is on record?
Its inhibition is “Active”.

And the inhibition (Homo sapiens)?
Its inhibition is “Active”.

What about the inhibition (SEM cells [5]) of the same compound?
Its inhibition is “Active”.

What about the IC50 (PBMC) of the same compound?
The IC50 was < 0.035 µM.

What about the inhibition (SUP-B15 [6]) of the same compound?
The inhibition was “Active”.

What about the inhibition (SEM cells [7]) of the same compound?
Its inhibition is “Active”.

Which inhibition (SEM cells [8]) does the source give for `CC(C)C[C@@H](C=O)NC(=O)[C@H](CC(C)C)NC(=O)[C@H](CC(C)C)NC(=O)OCc1ccccc1` (Cbz-Leu-Leu-Leu-aldehyde) here?
The inhibition was “Active”.

What about the inhibition (SEM cells [9]) of the same compound?
The inhibition was “Active”.

For `O=C(CCCCCCNC(=O)c1cnc(N(c2ccccc2)c2ccccc2)nc1)NO` [RICOLINOSTAT], which IC50 [1] is on record?
The IC50 was > 25 µM.

And the inhibition [10]?
The inhibition was “Active”.

And the IC50 (HL-60)?
Its IC50 is 2.36 µM.

What about the IC50 [11] of the same compound?
The IC50 was 0.29 µM.

What about the IC50 (SUP-B15 [12]) of the same compound?
The IC50 was 3.54 µM.

What about the inhibition [13] of the same compound?
Its inhibition is “Active”.

And the IC50 (KCL-22 [14])?
Its IC50 is 3.75 µM.

What about the IC50 [15] of the same compound?
Its IC50 is 0.58 µM.

What about the IC50 (KCL-22 [16]) of the same compound?
The IC50 was 3.38 µM.

What about the inhibition [17] of the same compound?
Its inhibition is “Active”.

And the IC50 [18]?
The IC50 was 4.45 µM.

What about the inhibition [19] of the same compound?
Its inhibition is “Active”.

And the IC50 [2]?
Its IC50 is > 25 µM.

And the inhibition [20]?
The inhibition was “Active”.

What about the IC50 [3] of the same compound?
The IC50 was > 25 µM.

What about the inhibition [21] of the same compound?
Its inhibition is “Active”.

What about the inhibition [22] of the same compound?
The inhibition was “Active”.

And the IC50 [23]?
Its IC50 is 1.97 µM.

And the IC50 (PBMC)?
The IC50 was < 3.6 µM.

And the IC50 (SEM cells [24])?
The IC50 was 1.61 µM.

What about the Activity (SEM cells [25]) of the same compound?
Its Activity is “Active”.

And the inhibition [26]?
Its inhibition is “Active”.

What about the IC50 [27] of the same compound?
Its IC50 is 0.54 µM.

And the inhibition [28]?
Its inhibition is “Active”.

And the inhibition [29]?
Its inhibition is “Active”.
